According to ChEMBL document CHEMBL2169822, “Discovery and optimization of 1,3,4-trisubstituted-pyrazolone derivatives as novel, potent, and nonsteroidal farnesoid X receptor (FXR) selective antagonists” (J Med Chem, 2012):
Activity calls are given as the source filed them. No cut-off for these calls is given here.

Tests used:
[1] = molecular target: T1, Peroxisome proliferator-activated receptor gamma (Homo sapiens) (UniProt P37231); assay: Antagonist activity at recombinant PPARgamma LBD expressed in HEK293T cells co-expressing GAL4 DBD assessed as inhibition of rosiglitazone-induced transactivation at 20 uM by luciferase reporter gene assay; assay type: functional, cell-based; conditions: HEK-293T
T1 sequence (whole entry): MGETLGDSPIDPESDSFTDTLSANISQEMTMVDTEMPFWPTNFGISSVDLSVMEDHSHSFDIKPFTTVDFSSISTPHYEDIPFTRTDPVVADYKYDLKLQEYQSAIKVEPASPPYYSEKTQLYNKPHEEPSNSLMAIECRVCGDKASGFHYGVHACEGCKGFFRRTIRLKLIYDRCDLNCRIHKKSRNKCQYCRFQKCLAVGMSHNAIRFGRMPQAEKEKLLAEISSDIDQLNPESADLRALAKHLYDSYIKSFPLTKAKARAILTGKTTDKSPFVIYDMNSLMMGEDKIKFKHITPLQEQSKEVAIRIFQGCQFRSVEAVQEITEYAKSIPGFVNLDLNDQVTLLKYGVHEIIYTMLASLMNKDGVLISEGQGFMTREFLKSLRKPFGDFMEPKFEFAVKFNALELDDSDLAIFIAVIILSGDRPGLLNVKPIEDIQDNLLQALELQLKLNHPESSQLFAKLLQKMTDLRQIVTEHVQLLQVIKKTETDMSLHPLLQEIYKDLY
Outline: (§1)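 One-hybrid assay in HEK293T cells cotransfected with a Gal4 DBD–NR-LBD fusion (RXRα, LXRα, GR, PR, PPARδ or PPARγ) plus UAS-TK-Luc reporter. Compound was 20 μM, given alone or with agonist: 9cRA 0.1 μM (RXRα), TO901317 0.5 μM (LXRα), dexamethasone 50 nM (GR), progesterone 100 nM (PR), GW1516 10 μM (PPARδ), rosiglitazone 10 μM (PPARγ). Luciferase read-out; three independent experiments.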

[2] = molecular target: T2, Bile acid receptor (Homo sapiens) (UniProt Q96RI1); assay: Antagonist activity at human FXR in human HepG2 cells assessed as reduction in cholesterol level at 10 uM after 24 hrs; assay type: functional, cell-based
T2 sequence (whole entry): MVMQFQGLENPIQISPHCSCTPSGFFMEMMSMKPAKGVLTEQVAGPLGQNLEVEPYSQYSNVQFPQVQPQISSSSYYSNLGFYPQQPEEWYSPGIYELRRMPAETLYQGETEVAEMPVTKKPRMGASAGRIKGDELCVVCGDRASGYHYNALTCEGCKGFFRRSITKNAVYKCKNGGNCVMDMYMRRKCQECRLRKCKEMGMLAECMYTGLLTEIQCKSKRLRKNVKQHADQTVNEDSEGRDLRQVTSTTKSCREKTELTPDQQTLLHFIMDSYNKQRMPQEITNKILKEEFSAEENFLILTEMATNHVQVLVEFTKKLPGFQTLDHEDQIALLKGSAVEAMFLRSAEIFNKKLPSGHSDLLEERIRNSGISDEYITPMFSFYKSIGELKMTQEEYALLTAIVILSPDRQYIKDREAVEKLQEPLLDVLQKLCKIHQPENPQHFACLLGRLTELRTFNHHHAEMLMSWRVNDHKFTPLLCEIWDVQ
Outline: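 HepG2 cells were serum-starved overnight in FBS-free DMEM, then given DMSO or compound for 24 h in serum-free DMEM. Cells were lysed in RIPA buffer, sonicated on ice and centrifuged at 12000 rpm, 4 °C. Triglyceride and total cholesterol in the cleared lysate were measured by kits, with total protein by BCA. At least three experiments.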

[3] = molecular target: T3, Peroxisome proliferator-activated receptor delta (Homo sapiens) (UniProt Q03181); assay: Agonist activity at recombinant PPARdelta LBD expressed in HEK293T cells co-expressing GAL4 DBD at 20 uM by transactivation assay; assay type: functional, cell-based; conditions: HEK-293T; outline: as §1
T3 sequence (whole entry): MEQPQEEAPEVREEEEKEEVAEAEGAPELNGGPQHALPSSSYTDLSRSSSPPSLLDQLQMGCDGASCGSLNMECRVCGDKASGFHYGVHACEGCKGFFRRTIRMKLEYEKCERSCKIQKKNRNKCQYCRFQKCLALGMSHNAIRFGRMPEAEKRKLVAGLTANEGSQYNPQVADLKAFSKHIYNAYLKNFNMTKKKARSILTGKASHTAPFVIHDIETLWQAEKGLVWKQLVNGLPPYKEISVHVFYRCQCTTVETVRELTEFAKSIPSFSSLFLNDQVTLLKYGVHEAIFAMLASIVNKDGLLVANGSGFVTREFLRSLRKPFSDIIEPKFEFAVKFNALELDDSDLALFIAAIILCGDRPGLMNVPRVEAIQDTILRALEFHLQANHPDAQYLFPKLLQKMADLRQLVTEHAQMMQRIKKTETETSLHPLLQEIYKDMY

Mus musculus = assay: Reduction of serum triglyceride level in cholesterol-fed C57BL/6 mouse administered orally after 10 days; assay type: functional, organism-based
Outline: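 Male C57BL/6 mice, 8–12 weeks old, were randomized into five groups of nine. Control mice had ground chow; the other groups had chow with 2% cholesterol. Compound (50 or 100 mg/kg) or reference (100 mg/kg) was suspended in 0.5% CMC-Na and given by oral gavage; control and vehicle mice got 0.5% CMC-Na. Serum and hepatic triglyceride and total cholesterol were measured.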

inhibition [1]: inactive
inhibition [2]: 27.1%
Activity [3]: inactive
SMILES: COc1cc(/C=C2\C(=O)N(c3cccc([N+](=O)[O-])c3)N=C2c2ccccc2)ccc1O
Activity (Mus musculus): Dose-dependent effect
